This is an account of results in ChEMBL document CHEMBL1909513, “A double prodrug system for colon targeting of benzenesulfonamide COX-2 inhibitors” (Bioorg Med Chem Lett, 2011).

What is called half-life is the time needed for the level to fall by half in the phase considered. For orientation: Papp B→A means the apparent permeability from the basolateral to the apical side of a cell layer. One may read the pKa as the pH at which an ionisable group is half protonated. Read a high pKa as a group that holds its proton tightly.

Molecules are shown by their SMILES.

A short description of data set [1]: Chemical stability of the compound in borate buffered saline assessed as half life of cyclization at pH 6. Format: physicochemical. In a few lines:
(§1)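 Lactamization of the amino intermediate in borate-buffered saline, pH range 5–8, 37 °C, ionic strength 0.12 (figure legend gives I = 0.05). Parent loss and formation of parent drug and dihydroquinolone followed by HPLC, validated at 1.1–16.6 µM. Apparent first-order rate constants fitted by nonlinear regression, three determinations per pH; half-lives derived from these constants.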

Data set [2] can be described thus: Chemical stability of the compound in borate buffered saline assessed as half life of cyclization at pH 6.2. Format: physicochemical. The procedure, abridged:
as §1

Data set [3] can be described thus: Chemical stability of the compound in borate buffered saline assessed as half life of cyclization at pH 7. Format: physicochemical. In a few lines:
as §1

Data set [4] can be described thus: Chemical stability of the compound in borate buffered saline assessed as half life of cyclization at pH 6.28. Format: physicochemical. In a few lines: as §1
The nature of data set [5]: Chemical stability of the compound in borate buffered saline assessed as half life of cyclization at pH 6.4. Format: physicochemical. In a few lines:
as §1

A short description of data set [6]: Chemical stability of the compound in borate buffered saline assessed as half life of cyclization at pH 6.11. Format: physicochemical. In a few lines: as §1
Data set [7] is described as follows: Chemical stability of the compound in borate buffered saline assessed as half life of cyclization at pH 5.52. Format: physicochemical. In a few lines: as §1
Data set [8] can be described thus: Chemical stability of the compound in borate buffered saline assessed as half life of cyclization at pH 7.4. Format: physicochemical. The procedure, abridged:
as §1

Data set [9] can be described thus: Secretory transport of the compound through transepithelial human Caco2 model. Format: ADME, cell-based. The following applies: Caco-2. In general terms: Passage across Caco-2 layers is used to estimate intestinal permeability.
Data set [10] in a line: Dissociation constant, pKa of the compound. Format: physicochemical.

Consider `Cc1ccc(-c2cc(C(F)(F)F)nn2-c2ccc(S(=O)(=O)NC(=O)CCc3ccccc3N)cc2)cc1`, for which the half-life in data set [1] was 10.9 min; in [2], 29.5 min; in data set [3], 130 min; in data set [4], 41.2 min; in data set [5], 60.3 min; in [6], 15.2 min. The half-life in data set [7] amounted to 10.2 min; in data set [8] it was 632 min.

In [9], `Cc1ccc(-c2cc(C(F)(F)F)nn2-c2ccc(S(N)(=O)=O)cc2)cc1` [CELECOXIB] returned a Papp B→A of 12.4 ×10⁻⁶ cm/s.

In the case of `CCC(=O)NS(=O)(=O)c1ccc(-c2c(-c3ccccc3)noc2C)cc1` [PARECOXIB], the pKa in data set [10] was 4.9.
